# Screening results as filed in PubChem BioAssay.
# The list is a sample of the results.
# PGC1a Ac signal: raises PGC1a acetylation signal in U2OS cells; U2OS PGC1a acetylation AlphaScreen, overnight; activation, % at 15.6 µM; hit rate 0.21% among 350,000;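 active = every replicate reaching activation of at least 50%, whatever the mean replicate activation; inconclusive = replicates that disagree or another doubt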;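 note: hits raise the AlphaScreen acetylation signal above neutral controls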
#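 Incubation: overnight compound treatment, 37 °C. System: U2OS cells transduced with flag-tagged PGC1a and GCN5 acetyltransferase. Detection: AlphaScreen lysate read. Compound: single-point compound dosing.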
# Hep G6PC suppr: PGC-1a acetylation activator altering hepatocyte G6PC expression; AID 743463; G6PC suppression (normalized activity, % of positive control; higher = more suppression), % at 26 µM; shares compounds with PGC1a Ac signal; primary mouse hepatocytes, G6PC mRNA qPCR, forskolin; 240 tested, under 10 active;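 active = dose curves showing G6PC suppression whose half-maximal dose is at most twice the top valid dose; inconclusive = flat curves with moderate negative activity, or unreliable fits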;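 note: G6PC expression relative to GAPDH housekeeping gene as delta delta Ct; 0% = median of neutral control wells and 100% = median of positive control wells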
# Hep PCK1 suppr: hepatocyte PCK1 expression change via PGC-1a acetylation activation; shares compounds with PGC1a Ac signal; PCK1 expression decrease, unspecified at 26 µM; primary mouse hepatocytes, PCK1 mRNA qPCR, forskolin-stimulated; 230 tested, under 10 active;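 active = compounds lowering PCK1 expression whose fitted half-maximal concentration is at most twice the top tested dose; inconclusive = flat fit with moderate opposite-direction effect, or poor fit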;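 note: values are delta delta Ct of PCK1 relative to GAPDH; higher delta delta Ct means lower PCK1 expression so positive values indicate hits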
# Hep PGC-1a down: PGC-1a acetylation activators affecting PGC-1a expression in hepatocytes | shares compounds with PGC1a Ac signal | primary mouse hepatocytes, PGC-1a mRNA qPCR, forskolin; top dose 26 µM | max activity (PGC-1a expression decrease), % | 240 tested, under 10 active | AID 743467;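 active = compound lowering PGC-1a expression with fitted half-maximal concentration at most twice its top tested dose; inconclusive = flat curve with moderate opposite-direction effect, or poor fit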;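 note: 0% = neutral control wells median and 100% = positive control wells median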
# * hit, by the source's call; i = inactive; ? = inconclusive; · = no result shown; [ ] = remark or other dose.
SMILES,PGC1a Ac signal,Hep G6PC suppr,Hep PCK1 suppr,Hep PGC-1a down
CCOC(=O)C1=C(C)N=c2s/c(=C\c3cccc(OCC(=O)O)c3)c(=O)n2C1c1ccccc1OC (configuration not stated),-54.9,·,·,·
O=CNCCc1nc2ccccc2n1CCc1ccccc1,-52.9,·,·,·
NC(=O)Cn1cc(C(=O)c2cccs2)c2ccccc21,?,·,-13.9,26.2
N#Cc1c(N)c(C(=O)c2ccccc2)n2ccccc12,-49.3,·,·,·
CSc1nsc(SC)c1NC(=O)Nc1ccccc1C,-103.3,-16.5,21,56.4
C[C@@H]1CN([C@@H](C)CO)C(=O)c2c(c3ccccc3n2C)-c2ccccc2CO[C@@H]1CN(C)C(=O)Nc1ccc2c(c1)OCO2,81.0*,-2.9[23.5 µM],25.5[23.5 µM],34.2
Cc1nnc(SCC(=O)N2CCC(c3noc4ccc(F)cc34)CC2)s1,-57.5,·,·,·
O=c1[nH]c(/C=C/c2ccc([N+](=O)[O-])cc2)c([N+](=O)[O-])c(=O)[nH]1,-42.8,·,·,·
O=C(CSc1nc2cc(Cl)ccc2s1)NCC1CCCO1 (configuration not stated),-52.1,·,·,·
Nc1ncnc(NCc2ccc(F)cc2)c1[N+](=O)[O-],-49.7,·,·,·
O=C(Nc1ccc(-c2noc(CCc3ccccc3)n2)cc1)c1cccnc1,130.8*,28.5,2.77,-17.7
Cc1ccc(S(=O)(=O)N(Cc2ccc(F)cc2)Cc2ccco2)cc1,70.7*,0.1,30.6,?
COc1cccc(NC(=O)c2ccccc2-c2ccccc2C(=O)O)c1,-81.3,·,·,·
COc1ccc(C2NC3=C(CCC3)C3(C#N)C(OC)(OC)N=C(N)C23C#N)cc1 (configuration not stated),-40.7,·,·,·
COc1cccc(S(=O)(=O)N[C@H]2CC[C@H](CC(=O)NCc3ccc(F)cc3)O[C@@H]2CO)c1,-55.3,·,·,·
O=C(c1nc2nc(-c3ccccc3)cc(C(F)(F)F)n2n1)N1CCCCC1,-41.1,·,·,·
O=C(COCc1cc(-c2ccc3c(c2)OCO3)on1)Nc1cccnc1,94.2*,3.1,43.5,?
CCc1nc2c(OCc3ccc(S(C)(=O)=O)cc3)cccn2c1N(C)C(=O)c1ccccc1F,-45.3,·,·,·
O=C(c1cccc([N+](=O)[O-])c1)N1CCc2ccccc21,-43.6,·,·,·
CCCCn1c(CN(Cc2ccccc2)Cc2ccccc2)nc2c1c(=O)n(C)c(=O)n2C,?,0.0,193,67.1
COc1ccc(NC(=O)Nc2ccc3c(c2)C(=O)N([C@H](C)CO)C[C@H](C)[C@@H](CN(C)S(=O)(=O)c2ccc(Cl)cc2)O3)cc1,-40.4,·,·,·
O=C(Nc1ccc(F)cc1)N1CCN(c2nc3ccccc3s2)CC1,?,-42.3,?,41.6
CCCc1cc2c(cc1N(C)S(=O)(=O)c1ccccc1)OCO2,?,18.3,152,117.1
COc1ccccc1OCCn1cc(/C=N/NC(=O)c2ccncc2)c2ccccc21,-49.6,·,·,·
O=C(c1ccco1)N1CCN(c2nnc(-c3ccccc3)c3ccccc23)CC1,?,43.1,17.8,?
SMILES,PGC1a Ac signal,Hep G6PC suppr,Hep PCK1 suppr,Hep PGC-1a down
CN1C2C=C3C(C#N)=C(N)C(C#N)(C#N)C(c4ccc(Br)cc4)C3C1CC2 (configuration not stated),-41.5,·,·,·
COc1ccc(-c2csc(N(CCCN(C)C)C(=O)c3cccs3)n2)cc1,-46.1,·,·,·
COc1cc(/C=N/NC(=O)c2ccncc2)ccc1OC(C)=O,-48.7,·,·,·
C[C@H]1CN([C@@H](C)CO)C(=O)c2cc(C3=CCCC3)cnc2O[C@@H]1CN(C)C(=O)c1cccnc1,-53.2,·,·,·
O=C(NC1CCCCC1)c1cccnc1C(=O)O,-50.6,39.6,12.7,69.1
N#Cc1cccc(C#N)c1NCC1CCCO1 (configuration not stated),-43.0,·,·,·
C[C@@H]1CN([C@@H](C)CO)C(=O)c2c(c3ccccc3n2C)-c2ccccc2CO[C@@H]1CN(C)C(=O)c1ccccc1,76.3*,22.3[23.5 µM],44.2[23.5 µM],169.2
Cn1c(CO)cnc1SCC(=O)c1ccc(Cl)cc1,-43.1,·,·,·
COc1ccc2c(c1)C(C)=CC(C)(C)N2S(=O)(=O)c1ccc(Br)cc1,83.0*,·,149,42.7
CCC(C)(C)NC(=O)c1ccc2c(c1)S(=O)(=O)c1ccccc1C2=O,-53.9,·,·,·
Cc1cc(C(=O)OCC(=O)N(C)c2ccccc2)ccc1[N+](=O)[O-],-52.4,·,·,·
CC1=C(C(N)=O)C(c2cccnc2)n2nc(-c3cccc(Cl)c3)nc2N1 (configuration not stated),93.3*,15.4,30,91.1
COc1ccc(N(C(=O)c2snc(C(N)=O)c2N)C(C(=O)NC2CCCC2)c2ccco2)c(OC)c1 (configuration not stated),?,·,6.71,-29.6
CC(C)n1c(=S)[nH]c2cc(Cl)ccc21,-69.1,·,·,·
COc1ccccc1CN1C[C@@H]2C[C@@H](c3cccc(C)n3)N3CCC[C@@]23C1=O,-43.2,·,·,·
CC(C)n1c(N2CCN(CC(=O)NCc3cccs3)CC2)nc2ccccc21,·,35.0,26.3,68.2
COc1cc(CCC(=O)Nc2cc(C)cc(C)c2)cc(OC)c1OC,-44.6,·,·,·
Cc1ccc(NC(=O)CN2CCC(NC(=O)Cc3ccccc3)CC2)c(C)c1,141.4*,22.7,13.5,37.8
NCCCCCC(=O)O,-51.2,·,·,·
CCS(=O)(=O)c1ccc(O)c(NC(=O)COc2ccc(Br)cc2)c1,-96.8,·,·,·
COc1cc(CN2CCCC(CO)(Cc3cccc(Cl)c3)C2)cc2c1OCO2 (configuration not stated),-44.5,-15.8[8 µM],165,85.6
O=C(CN1CCC(n2c(=O)[nH]c3ccccc32)CC1)NCc1ccc(Cl)s1,·,-13.8,-6.26,15.1
COc1ccc(Nc2nnc(-c3ccc(C(N)=O)cc3)c3ccccc23)cc1,88.7*,156.7,77.8,111.4
Cc1ccccc1Cn1cc(NC(=O)c2cc(-c3cccs3)on2)cn1,?,·,-13.8,21.6
Cc1ccc(OCC(=O)N2CC(C)OC(C)C2)c([N+](=O)[O-])n1 (configuration not stated),-42.8,·,·,·
SMILES,PGC1a Ac signal,Hep G6PC suppr,Hep PCK1 suppr,Hep PGC-1a down
c1ccc(N2CCN(C3CC4CCC3C4)CC2)cc1 (configuration not stated),-52.7,·,·,·
CCOCCn1c(CN(Cc2ccccc2)Cc2ccccc2)nc2c1c(=O)[nH]c(=O)n2C,?,-11.9,0.241,37.7
CN(C)c1ccc(C=C2SC(=S)NC2=O)cc1,-51.2,·,·,·
Cc1cc(C)c(C#N)c(SCC(=O)Nc2nnc(-c3ccccc3)s2)n1,-44.9,·,·,·
C[C@H]1CN([C@@H](C)CO)C(=O)c2cccc(NS(=O)(=O)c3ccc(F)cc3)c2O[C@H]1CN(C)Cc1ccc(C(F)(F)F)cc1,-55.0,23.2,36.6,89.2
O=C(CCc1nc2ccccc2c(=O)[nH]1)Nc1ccc(N2CCCCC2)cc1,100.3*,42.4,·,86.9
Cc1ccc(-n2cccc2C(=S)N=P(N(C)C)(N(C)C)N(C)C)cc1,-84.8,·,·,·
CCOC(=O)C1CCN(C2=NC(=O)/C(=C/c3ccc(O)cc3)S2)CC1,-40.5,·,·,·
O=C(c1cccs1)N1CCN(c2nnc(-c3ccccc3)c3ccccc23)CC1,69.4*,18.7,-6.83[8 µM],34.3
Cc1ccccc1Cn1nc(C)c(NC(=O)c2cc(-c3cccs3)on2)c1C,-47.2,·,·,·
